In ChEMBL document CHEMBL1158529, “Synthesis and biological evaluation of novel C5 halogen-functionalized S-DABO as potent HIV-1 non-nucleoside reverse transcriptase inhibitors” (Bioorg Med Chem, 2010) one finds IC50, inhibition and Ratio IC50 data, which are given here for 37 compounds.

The structures appear in SMILES notation. Activity calls are given as the source filed them. The rule behind the calls is not given here. A value given as a limit tells only on which side of the number the result lay.

One test concerns the target Human immunodeficiency virus type 1 reverse transcriptase (Human immunodeficiency virus 1, UniProt Q72547). Kind of test: Inhibition of HIV1 reverse transcriptase by ELISA. Put shortly: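 HIV-1 reverse transcriptase activity measured with a poly(rA)/oligo(dT)15 homopolymer template and read by HIV antigen-detection ELISA.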
In general, IC50 refers to the midpoint of a concentration-inhibition curve. `COc1cccc(CSc2nc(Cc3ccccc3)c(C)c(=O)[nH]2)c1` gave an IC50 of 48.7 µM. That is a double-digit micromolar value.
Regarding `O=c1cc(Cc2ccccc2)nc(SCOCc2ccccc2)[nH]1`, the midpoint of inhibition, the IC50, lay at 12.1 µM.
Still for that read-out and setting: under `Cc1c(Cc2ccccc2)nc(SCOCc2ccccc2)[nH]c1=O` stands 19 µM; under `CC(Sc1nc(Cc2ccccc2)cc(=O)[nH]1)c1ccccc1` (centres undefined), above 100 µM.
The compound `O=c1[nH]c(SCc2ccccc2)nc(Cc2ccccc2)c1I` had an IC50 of 10.1 µM.
Same read-out and setting: under `CC(C)(C)c1ccc(CSc2nc(Cc3ccccc3)c(I)c(=O)[nH]2)cc1` stands 5.62 µM; under `Cc1ccccc1CSc1nc(Cc2ccccc2)cc(=O)[nH]1`, 47.7 µM; under `Cc1ccccc1CSc1nc(Cc2ccccc2)c(I)c(=O)[nH]1`, 4.16 µM.
Same read-out and setting: under `Cc1cccc(CSc2nc(Cc3ccccc3)c(Br)c(=O)[nH]2)c1` stands 26.7 µM.
On the same count and under the same terms, under `O=c1[nH]c(SCc2ccc3ccccc3c2)nc(Cc2ccccc2)c1Br` stands 12.3 µM; under `Cc1c(Cc2ccccc2)nc(SCCc2ccccc2)[nH]c1=O`, 59.6 µM.
In turn, `Cc1cccc(CSc2nc(Cc3ccccc3)c(I)c(=O)[nH]2)c1` registered an IC50 of 3.03 µM. This IC50 lies about 20-fold lower than the previous one.
`O=c1[nH]c(SCc2ccc3ccccc3c2)nc(Cc2ccccc2)c1I` had an IC50 of 2.04 µM.
On to `O=c1[nH]c(SCCCc2ccccc2)nc(Cc2ccccc2)c1I`, for which the IC50 was determined as 0.18 µM. This IC50 lies about 11-fold lower than the previous one.
On the same count and under the same terms, under `Cc1ccccc1CSc1nc(Cc2ccccc2)c(C)c(=O)[nH]1` stands above 100 µM.
`O=c1[nH]c(SCCc2ccccc2)nc(Cc2ccccc2)c1Br` showed an IC50 of 13.9 µM.
On to `CCOCSc1nc(Cc2ccccc2)cc(=O)[nH]1`, for which the IC50 was above 100 µM.
The same measure, in the same setting: under `Cc1c(Cc2ccccc2)nc(SC(C)c2ccccc2)[nH]c1=O` (centres undefined) stands above 100 µM.
Same read-out and setting: as for `COc1cccc(CSc2nc(Cc3ccccc3)cc(=O)[nH]2)c1`, the figure is 90.8 µM; as for `O=c1cc(Cc2ccccc2)nc(SCCCc2ccccc2)[nH]1`, 8.17 µM.
In the case of `Cc1ccccc1CSc1nc(Cc2ccccc2)c(Br)c(=O)[nH]1`, the half-maximal inhibitory concentration (IC50) was found to be 24.9 µM.
Still for that read-out and setting: as for `COc1cccc(CSc2nc(Cc3ccccc3)c(I)c(=O)[nH]2)c1`, the figure is 8.29 µM; as for `C=CCSc1nc(Cc2ccccc2)cc(=O)[nH]1`, above 100 µM.
In turn, `O=c1[nH]c(SCCc2ccccc2)nc(Cc2ccccc2)c1I` came in with an IC50 of 2.4 µM.
Compound `CCOCSc1nc(Cc2ccccc2)c(C)c(=O)[nH]1` showed an IC50 of 51.7 µM.
The compound `O=c1cc(Cc2ccccc2)nc(SCCc2ccccc2)[nH]1` came in with an IC50 of 17.4 µM.
The same measure, in the same setting: under `CCOCn1c(Cc2ccccc2)c(C(C)C)c(=O)[nH]c1=O` [EMIVIRINE] stands 0.15 µM; under `Cc1cccc(CSc2nc(Cc3ccccc3)cc(=O)[nH]2)c1`, 91.1 µM; under `Cc1c(Cc2ccccc2)nc(SCCCc2ccccc2)[nH]c1=O`, 2.93 µM.

The target in a further test is Human immunodeficiency virus type 1 reverse transcriptase (Human immunodeficiency virus 1) (UniProt Q72547). The test can be described thus: Inhibition of HIV1 reverse transcriptase up to 100 uM by ELISA. A digest of the protocol: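 RT assay on a poly(rA)/oligo(dT)15 homopolymer template with HIV antigen-detection ELISA read-out. Compounds were tested for loss of RT activity at concentrations up to 100 µM. Values are means of three separate experiments, with triplicate variation under 15%.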
(ELISA stands for enzyme-linked immunosorbent assay.)
Take `CC(C)(C)c1ccc(CSc2nc(Cc3ccccc3)cc(=O)[nH]2)cc1`: the inhibition entry is “inactive”.
Regarding `Cc1cccc(CSc2nc(Cc3ccccc3)c(C)c(=O)[nH]2)c1`, the inhibition result was “inactive”.
For the compound `O=c1cc(Cc2ccccc2)nc(SCc2ccccc2)[nH]1`, the inhibition result is “inactive”.
The same measure, in the same setting: under `Cc1c(Cc2ccccc2)nc(SCc2ccc(C(C)(C)C)cc2)[nH]c1=O` stands “inactive”; under `Cc1c(Cc2ccccc2)nc(SCc2ccccc2)[nH]c1=O`, “inactive”.
On the same count and under the same terms, as for `O=c1cc(Cc2ccccc2)nc(SCc2ccc3ccccc3c2)[nH]1`, the entry is “inactive”.
Same read-out and setting: under `C=CCSc1nc(Cc2ccccc2)c(C)c(=O)[nH]1` stands “inactive”; under `Cc1c(Cc2ccccc2)nc(SCc2ccc3ccccc3c2)[nH]c1=O`, “inactive”.

The next test has the same target. Kind of test: Ratio of nevirapine IC50 to compound IC50 for HIV1 reverse transcriptase.
Turning to `O=c1[nH]c(SCCCc2ccccc2)nc(Cc2ccccc2)c1I`, the Ratio IC50 was determined as 23.

Another test shares this target. The test can be described thus: Ratio of compound IC50 to 5a3 IC50 for HIV1 reverse transcriptase.
For the compound `O=c1cc(Cc2ccccc2)nc(SCCCc2ccccc2)[nH]1`, the Ratio IC50 is 45.
